By Ki is commonly meant the dissociation constant of the complex between target and ligand, obtained from inhibition or displacement. Usually inhibition stands for how much of the control response was suppressed. As usually defined, the Kb is the affinity of an antagonist, worked out from how it opposes an agonist.

Experiment [1] deals with T1, Adenosine receptor A1 (Homo sapiens, UniProt P30542).
T1 sequence (P30542 whole entry): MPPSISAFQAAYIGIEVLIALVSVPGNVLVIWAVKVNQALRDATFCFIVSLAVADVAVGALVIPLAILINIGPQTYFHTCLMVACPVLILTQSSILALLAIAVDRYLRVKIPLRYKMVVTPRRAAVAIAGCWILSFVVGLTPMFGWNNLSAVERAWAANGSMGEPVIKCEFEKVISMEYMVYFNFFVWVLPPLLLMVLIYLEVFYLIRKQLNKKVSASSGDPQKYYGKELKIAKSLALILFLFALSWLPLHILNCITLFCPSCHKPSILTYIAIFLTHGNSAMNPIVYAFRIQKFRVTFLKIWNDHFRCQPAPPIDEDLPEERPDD
Put plainly: (§1) Displacement of [3H]-DPCPX from human adenosine A1 receptor expressed in CHO cell membranes after 120 mins by scintillation counting analysis. Summed up: (§2)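 Membranes from transfected CHO cells in 50 mM Tris HCl pH 7.4 at 50 µg protein/assay, pretreated with adenosine deaminase 2 IU/ml. [3H]DPCPX 1 nM against 6-8 antagonist concentrations, 120 min at 25 °C. Non-specific binding defined with 1 µM DPCPX. GF/B filtration, then scintillation counting. Ki by Cheng-Prusoff, n=3-6, mean ± SEM.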
(In a radioligand displacement assay an active substance lowers the binding of a labelled ligand.)

For experiment [2], the target named is T2, Adenosine receptor A1 (Homo sapiens) (UniProt P30542).
T2 sequence (whole entry): T1 sequence (P30542 whole entry)
Described as §1. Details: concentration or dose not given beside the values. The essentials:
as §2

The target of experiment [3] is T3, Adenosine receptor A3 (Homo sapiens, UniProt P0DMS8).
T3 sequence (P0DMS8 whole entry): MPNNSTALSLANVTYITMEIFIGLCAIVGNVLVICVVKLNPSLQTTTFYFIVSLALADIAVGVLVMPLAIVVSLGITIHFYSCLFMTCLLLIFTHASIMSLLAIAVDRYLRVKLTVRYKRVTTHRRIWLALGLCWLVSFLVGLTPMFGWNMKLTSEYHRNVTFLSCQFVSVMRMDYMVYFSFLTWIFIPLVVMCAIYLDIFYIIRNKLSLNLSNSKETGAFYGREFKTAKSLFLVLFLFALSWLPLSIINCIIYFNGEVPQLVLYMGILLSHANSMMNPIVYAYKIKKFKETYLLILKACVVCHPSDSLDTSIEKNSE
Put plainly: (§3) Displacement of [3H]-MRE3008F20 from human adenosine A3 receptor expressed in CHO cell membranes after 120 mins by scintillation counting analysis. The essentials: (§4)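 Membranes from transfected CHO cells in 50 mM Tris HCl, 10 mM MgCl2, 1 mM EDTA, pH 7.4, at 50 µg protein/assay. [3H]MRE3008F20 1 nM with 6-8 ligand concentrations, 120 min at 4 °C. Non-specific binding defined with 1 µM MRE3008F20. GF/B filtration, then scintillation counting. Ki by Cheng-Prusoff, n=3-6, mean ± SEM.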

The target of experiment [4] is Adenosine receptor A2a (Homo sapiens, UniProt P29274). As to the kind of experiment: Displacement of [3H]-ZM241385 from human adenosine A2A receptor expressed in CHO cell membranes after 60 mins by scintillation counting analysis. Summed up:
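Membranes from transfected CHO cells in 50 mM Tris HCl, 10 mM MgCl2, pH 7.4, at 50 µg protein/assay. [3H]ZM241385 2 nM with 6-8 competitor concentrations, 60 min at 4 °C. Non-specific binding defined with 1 µM ZM241385. Filtered on GF/B, bound radioactivity counted. Ki via Cheng-Prusoff, n=3-6, mean ± SEM.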

The target of experiment [5] is T4, Adenosine receptor A3 (Homo sapiens) (UniProt P0DMS8).
T4 sequence (whole entry): T3 sequence (P0DMS8 whole entry)
As to the kind of experiment: Antagonist activity at human adenosine A3 receptor expressed in CHO cells assessed as inhibition of Cl-IB-MECA-mediated suppression of forskolin-induced cyclic-AMP accumulation by scintillation counting analysis in presence of [3H]-cyclic AMP. Format: cell-based. Summed up: (§5)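 Preincubated at 37 °C. A2B: antagonism of NECA (100 nM)-stimulated cAMP. A3: forskolin 1 µM plus Cl-IB-MECA (100 nM). Stopped with cold 6% TCA, then ether-extracted. cAMP measured by competition protein binding with [3H]cAMP. KB derived by modified Cheng-Prusoff (Leff and Dougall), mean ± SEM.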

The target of experiment [6] is T5, Adenosine receptor A2b (Homo sapiens) (UniProt P29275).
T5 sequence (whole entry): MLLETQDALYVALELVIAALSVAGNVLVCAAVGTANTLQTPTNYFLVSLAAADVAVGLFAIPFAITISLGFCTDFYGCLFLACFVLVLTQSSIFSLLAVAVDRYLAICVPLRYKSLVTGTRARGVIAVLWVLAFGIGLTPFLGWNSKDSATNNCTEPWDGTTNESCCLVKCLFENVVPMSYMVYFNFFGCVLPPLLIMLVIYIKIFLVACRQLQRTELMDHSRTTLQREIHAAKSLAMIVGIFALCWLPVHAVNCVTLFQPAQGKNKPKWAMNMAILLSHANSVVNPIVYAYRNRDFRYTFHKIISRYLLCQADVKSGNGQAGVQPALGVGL
As to the kind of experiment: Antagonist activity at human adenosine A2B receptor expressed in CHO cells assessed as inhibition of NECA-stimulated cyclic AMP production by scintillation counting analysis in presence of [3H]-cyclic AMP. Format: cell-based. Set-up: inhibition: concentration or dose not given beside the values. The note with it: for inhibition: concentration not given here. The essentials: as §5

Experiment [7] concerns the target T4, Adenosine receptor A3 (Homo sapiens). The description is as §3. The essentials: as §4

Chain of Adenosine receptor A2a (P29274 whole entry): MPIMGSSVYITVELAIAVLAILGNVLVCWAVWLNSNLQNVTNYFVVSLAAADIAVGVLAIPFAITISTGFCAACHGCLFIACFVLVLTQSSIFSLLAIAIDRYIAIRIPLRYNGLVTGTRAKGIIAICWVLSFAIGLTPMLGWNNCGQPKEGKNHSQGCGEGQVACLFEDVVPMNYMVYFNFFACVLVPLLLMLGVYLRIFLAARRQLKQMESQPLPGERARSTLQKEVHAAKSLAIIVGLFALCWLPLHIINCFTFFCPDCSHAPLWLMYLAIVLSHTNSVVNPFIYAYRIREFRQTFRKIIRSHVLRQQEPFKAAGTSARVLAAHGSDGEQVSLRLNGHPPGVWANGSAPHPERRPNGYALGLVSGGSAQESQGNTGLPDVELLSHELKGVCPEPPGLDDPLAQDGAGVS

Regarding `Cn1cc2c(nc(N=C(Nc3ccc(Cl)cc3)Nc3ccc(Cl)cc3)n3nc(-c4ccco4)nc23)n1`, the Ki is more than 1000 nM in experiment [1], 71 nM in experiment [3] and more than 1000 nM in experiment [4]. Besides, the inhibition was determined as 8% in experiment [2], 11% in experiment [4] and 2% in experiment [6]. In addition, the Kb in experiment [5] was 63 nM; in experiment [6], more than 1000 nM.
`Cn1cc2c(nc(N=C(Nc3ccc([N+](=O)[O-])cc3)Nc3ccc([N+](=O)[O-])cc3)n3nc(-c4ccco4)nc23)n1`: the Ki is more than 1000 nM in experiment [1], 18 nM in experiment [3] and more than 1000 nM in experiment [4]. Besides, the inhibition in experiment [2], in experiment [4] and in experiment [6] was 1% in each case. Moreover, the values for the Kb in experiment [5] and in experiment [6] were 13 nM and more than 1000 nM, respectively.
`CC(C)NC(=Nc1nc2nn(C)cc2c2nc(-c3ccco3)nn12)NC(C)C`: the Ki in experiment [1] is more than 1000 nM; in experiment [3] it was 33 nM; in experiment [4], more than 1000 nM. The inhibition in experiment [2] was found to be 4%; in experiment [4] it was 1%; in experiment [6] it was 3%. In addition, the figures for the Kb in experiment [5] and in experiment [6] were 36 nM and more than 1000 nM, respectively.
As to `COc1ccc(NC(=Nc2nc3nn(C)cc3c3nc(-c4ccco4)nn23)Nc2ccc(OC)cc2)cc1`, the Ki was more than 1000 nM in experiment [1], 42 nM in experiment [3] and more than 1000 nM in experiment [4]. Also, the inhibition is 7% in experiment [2], 1% in experiment [4] and 4% in experiment [6]. The values for the Kb in experiment [5] and in experiment [6] were 42 nM and more than 1000 nM, respectively.
As for `Cn1cc2c(nc(N=C(Nc3ccc(Br)cc3)Nc3ccc(Br)cc3)n3nc(-c4ccco4)nc23)n1`, the Ki in experiment [1] was more than 1000 nM; in experiment [3], 345 nM; in experiment [4], more than 1000 nM. In addition, the inhibition is 1% in experiment [2], 10% in experiment [4] and 1% in experiment [6]. In addition, the values for the Kb in experiment [5] and in experiment [6] were 362 nM and more than 1000 nM, respectively.
Regarding `Cn1cc2c(nc(N=C(Nc3cccc(C(F)(F)F)c3)Nc3cccc(C(F)(F)F)c3)n3nc(-c4ccco4)nc23)n1`, the figures for the Ki in experiment [1], in experiment [3] and in experiment [4] were more than 1000 nM, 520 nM and more than 1000 nM, respectively. In addition, the figures for the inhibition in experiment [2], in experiment [4] and in experiment [6] were 3%, 1% and 2%, respectively. The results for the Kb in experiment [5] and in experiment [6] were 537 nM and more than 1000 nM, respectively.
Turning to `Cn1cc2c(nc(N=C(Nc3ccc(F)cc3)Nc3ccc(F)cc3)n3nc(-c4ccco4)nc23)n1`, the Ki is more than 1000 nM in experiment [1], 122 nM in experiment [3] and more than 1000 nM in experiment [4]. In addition, the figures for the inhibition in experiment [2], in experiment [4] and in experiment [6] were 1%, 16% and 1%, respectively. The Kb in experiment [5] was 129 nM; in experiment [6], more than 1000 nM.
In the case of `Cn1cc2c(nc(N=C(Nc3cccc(Cl)c3)Nc3cccc(Cl)c3)n3nc(-c4ccco4)nc23)n1`, the results for the Ki in experiment [1], in experiment [3] and in experiment [4] were more than 1000 nM, 89 nM and more than 1000 nM, respectively. Besides, the inhibition in experiment [2] was determined as 17%; in experiment [4] it was 1%; in experiment [6], 1%. In addition, the Kb in experiment [5] was 74 nM; in experiment [6], more than 1000 nM.
Regarding `CCN/C(=N\c1nc2nn(C)cc2c2nc(-c3ccco3)nn12)NCCCN(C)C`, the Ki in experiment [1], in experiment [3] and in experiment [4] was more than 1000 nM each time. Moreover, the inhibition in experiment [2] came to 22%; in experiment [7] it was 19%; in experiment [4], 3%; in experiment [5] (concentration not given here) it was 3%; in experiment [6], 1%. Also, the antagonist dissociation constant (Kb) in experiment [5] and in experiment [6] was more than 1000 nM each time.
For the molecule `Cc1ccc(NC(=Nc2nc3nn(C)cc3c3nc(-c4ccco4)nn23)Nc2ccc(C)cc2)cc1`, the Ki was more than 1000 nM in experiment [1], 63 nM in experiment [3] and more than 1000 nM in experiment [4]. Besides, the values for the inhibition in experiment [2], in experiment [4] and in experiment [6] were 6%, 1% and 3%, respectively. The Kb in experiment [5] is 57 nM; in experiment [6] it was more than 1000 nM.
As for `COc1cccc(NC(=Nc2nc3nn(C)cc3c3nc(-c4ccco4)nn23)Nc2cccc(OC)c2)c1`, the Ki in experiment [1] is more than 1000 nM; in experiment [3], 155 nM; in experiment [4] it was more than 1000 nM. Moreover, the figures for the inhibition in experiment [2], in experiment [4] and in experiment [6] were 1%, 18% and 1%, respectively. Also, the figures for the Kb in experiment [5] and in experiment [6] were 141 nM and more than 1000 nM, respectively.
`Cn1cc2c(nc(N=C(Nc3ccc(C#N)cc3)Nc3ccc(C#N)cc3)n3nc(-c4ccco4)nc23)n1`: the Ki in experiment [1] was more than 1000 nM; in experiment [3] it was 30 nM; in experiment [4], more than 1000 nM. Moreover, the inhibition in experiment [2], in experiment [4] and in experiment [6] was 1% in each case. Besides, the results for the Kb in experiment [5] and in experiment [6] were 33 nM and more than 1000 nM, respectively.
`Cn1cc2c(nc(N=C(NC3CCCCC3)NC3CCCCC3)n3nc(-c4ccco4)nc23)n1`: the Ki in experiment [1] is more than 1000 nM; in experiment [3], 29 nM; in experiment [4], more than 1000 nM. Also, the inhibition in experiment [2] came out at 25%; in experiment [4], 3%; in experiment [6], 4%. In addition, the results for the Kb in experiment [5] and in experiment [6] were 32 nM and more than 1000 nM, respectively.
With `Cn1cc2c(nc(N=C(Nc3ccccc3)Nc3ccccc3)n3nc(-c4ccco4)nc23)n1`, the Ki in experiment [1] was more than 1000 nM; in experiment [3], 79 nM; in experiment [4] it was more than 1000 nM. Also, the inhibition in experiment [2] was 10%; in experiment [4], 2%; in experiment [6], 1%. The Kb in experiment [5] was 67 nM; in experiment [6], more than 1000 nM.

(Values after ChEMBL document CHEMBL3580606, “One-pot reaction to obtain N,N'-disubstituted guanidines of pyrazolo[4,3-e][1,2,4]triazolo[1,5-c]pyrimidine scaffold as human A3 adenosine receptor antagonists” (J Med Chem, 2015).)
